Source: the M2OR odorant receptor database

Experiments:
Conditions in all cases: stereoisomer not certain
O1440 [1] = system: T1, O1440
T1 sequence (whole entry): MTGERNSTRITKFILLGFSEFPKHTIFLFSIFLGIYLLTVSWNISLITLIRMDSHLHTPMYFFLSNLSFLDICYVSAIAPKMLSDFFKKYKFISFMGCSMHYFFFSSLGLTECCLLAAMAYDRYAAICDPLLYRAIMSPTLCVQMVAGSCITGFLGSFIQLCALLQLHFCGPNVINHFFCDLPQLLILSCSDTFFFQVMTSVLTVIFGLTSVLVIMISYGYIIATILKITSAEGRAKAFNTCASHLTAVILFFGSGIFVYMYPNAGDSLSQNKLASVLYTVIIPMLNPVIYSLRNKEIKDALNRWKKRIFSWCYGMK
Summary of the method: (§1)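 Each receptor–molecule pair is labelled responsive or non-responsive (inactive) according to whether the original authors judged the measured signal statistically different from baseline. The data were taken from the main text and supplementary material of published papers and checked for typos and inconsistencies. Assay methods differed by source, with transient luciferase assays in mammalian cell lines being common.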

O1440 [2] = system: T2, O1440; remark: listed apart in the source
T2 sequence (whole entry): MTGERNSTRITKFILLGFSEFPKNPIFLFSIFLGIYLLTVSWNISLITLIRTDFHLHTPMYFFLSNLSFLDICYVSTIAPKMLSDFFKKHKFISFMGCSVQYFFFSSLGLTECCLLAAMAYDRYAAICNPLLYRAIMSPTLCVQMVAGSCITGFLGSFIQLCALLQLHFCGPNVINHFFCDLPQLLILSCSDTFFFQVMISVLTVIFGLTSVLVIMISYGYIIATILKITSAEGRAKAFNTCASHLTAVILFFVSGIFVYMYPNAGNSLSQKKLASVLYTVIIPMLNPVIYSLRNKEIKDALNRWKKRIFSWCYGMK
Summary of the method: as §1

O14A2 I133V = system: O14A2 I133V
Summary of the method: as §1

O14CZ = system: O14CZ
Summary of the method: as §1

O14I1 V36A D50N Y216C = system: O14I1 V36A D50N Y216C
Summary of the method: as §1

O14J1 N3Y = system: O14J1 N3Y
Summary of the method: as §1

O14K1 D119Y = system: O14K1 D119Y
Summary of the method: as §1

O2A25 = system: O2A25
Summary of the method: as §1

O2AE1 = system: O2AE1
Summary of the method: as §1

O2AJ1 = system: O2AJ1
Summary of the method: as §1

O2AK2 S99N = system: O2AK2 S99N
Summary of the method: as §1

O2T11 = system: O2T11
Summary of the method: as §1

O2T27 L36V V134D = system: O2T27 L36V V134D
Summary of the method: as §1

O2T29 Q24R = system: O2T29 Q24R
Summary of the method: as §1

O2T33 A169V = system: O2T33 A169V
Summary of the method: as §1

O2T33 G297E I309L = system: O2T33 G297E I309L
Summary of the method: as §1

O2T34 Q6P R267P = system: O2T34 Q6P R267P
Summary of the method: as §1

O2T34 R267P = system: O2T34 R267P
Summary of the method: as §1

O4A47 = system: O4A47
Summary of the method: as §1

O4C46 S240F C252Y K288R = system: O4C46 S240F C252Y K288R
Summary of the method: as §1

Measured: odorant receptor agonist call

Sequence of O14A2 I133V (as listed by the source, stated change not applied): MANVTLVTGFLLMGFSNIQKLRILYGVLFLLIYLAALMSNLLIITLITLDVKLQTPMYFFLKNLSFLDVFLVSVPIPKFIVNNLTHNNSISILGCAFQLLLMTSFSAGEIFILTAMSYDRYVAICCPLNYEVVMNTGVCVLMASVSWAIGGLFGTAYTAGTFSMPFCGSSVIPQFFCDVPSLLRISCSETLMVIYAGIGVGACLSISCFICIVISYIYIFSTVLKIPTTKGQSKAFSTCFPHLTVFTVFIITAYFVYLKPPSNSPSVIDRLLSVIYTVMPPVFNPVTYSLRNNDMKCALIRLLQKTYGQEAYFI
Sequence of O2T29 Q24R (as listed by the source, stated change not applied): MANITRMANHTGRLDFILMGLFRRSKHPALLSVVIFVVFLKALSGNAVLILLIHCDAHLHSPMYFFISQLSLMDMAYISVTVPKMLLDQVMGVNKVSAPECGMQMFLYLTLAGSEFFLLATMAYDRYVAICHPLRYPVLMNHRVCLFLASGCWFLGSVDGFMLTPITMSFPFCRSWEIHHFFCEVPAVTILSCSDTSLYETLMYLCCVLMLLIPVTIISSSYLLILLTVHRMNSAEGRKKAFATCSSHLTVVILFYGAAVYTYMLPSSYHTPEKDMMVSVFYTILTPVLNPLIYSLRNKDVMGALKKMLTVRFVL
Sequence of O2AJ1 (as listed by the source): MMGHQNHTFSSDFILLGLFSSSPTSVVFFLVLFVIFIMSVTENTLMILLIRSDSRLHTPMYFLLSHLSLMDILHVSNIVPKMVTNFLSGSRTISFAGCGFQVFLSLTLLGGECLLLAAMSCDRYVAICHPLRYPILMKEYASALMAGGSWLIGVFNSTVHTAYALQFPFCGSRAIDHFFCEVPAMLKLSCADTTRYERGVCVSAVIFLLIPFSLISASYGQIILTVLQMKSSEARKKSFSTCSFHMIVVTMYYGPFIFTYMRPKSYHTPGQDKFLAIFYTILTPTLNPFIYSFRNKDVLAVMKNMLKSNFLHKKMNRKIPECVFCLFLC
Sequence of O2AK2 S99N (as listed by the source, stated change not applied): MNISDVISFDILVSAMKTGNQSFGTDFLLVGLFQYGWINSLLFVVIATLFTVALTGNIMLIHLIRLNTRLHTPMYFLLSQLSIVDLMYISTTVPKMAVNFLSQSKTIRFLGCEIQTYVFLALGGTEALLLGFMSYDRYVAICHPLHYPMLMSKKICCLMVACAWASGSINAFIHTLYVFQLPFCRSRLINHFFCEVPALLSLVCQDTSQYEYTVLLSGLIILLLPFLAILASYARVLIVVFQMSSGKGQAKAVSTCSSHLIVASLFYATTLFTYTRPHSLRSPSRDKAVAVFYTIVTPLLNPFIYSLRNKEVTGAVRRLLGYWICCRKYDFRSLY
Sequence of O2T33 A169V (as listed by the source, stated change not applied): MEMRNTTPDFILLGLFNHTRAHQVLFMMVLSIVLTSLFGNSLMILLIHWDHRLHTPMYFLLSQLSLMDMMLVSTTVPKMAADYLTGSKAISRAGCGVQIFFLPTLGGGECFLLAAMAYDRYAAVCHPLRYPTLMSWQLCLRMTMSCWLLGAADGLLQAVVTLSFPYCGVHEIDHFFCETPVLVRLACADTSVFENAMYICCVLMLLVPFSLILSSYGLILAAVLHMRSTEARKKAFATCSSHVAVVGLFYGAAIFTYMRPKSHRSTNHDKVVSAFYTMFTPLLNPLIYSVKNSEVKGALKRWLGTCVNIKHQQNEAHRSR
Sequence of O2T34 R267P (as listed by the source, stated change not applied): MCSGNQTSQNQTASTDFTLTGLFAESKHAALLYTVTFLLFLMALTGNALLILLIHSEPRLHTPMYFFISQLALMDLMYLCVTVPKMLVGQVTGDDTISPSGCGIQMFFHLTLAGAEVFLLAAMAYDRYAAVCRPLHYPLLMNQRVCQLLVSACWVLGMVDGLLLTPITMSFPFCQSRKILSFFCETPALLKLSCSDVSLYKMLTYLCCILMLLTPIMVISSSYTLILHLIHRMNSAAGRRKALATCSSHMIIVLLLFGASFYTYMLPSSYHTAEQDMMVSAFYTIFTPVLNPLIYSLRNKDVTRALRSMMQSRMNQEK
Sequence of O14K1 D119Y (as listed by the source, stated change not applied): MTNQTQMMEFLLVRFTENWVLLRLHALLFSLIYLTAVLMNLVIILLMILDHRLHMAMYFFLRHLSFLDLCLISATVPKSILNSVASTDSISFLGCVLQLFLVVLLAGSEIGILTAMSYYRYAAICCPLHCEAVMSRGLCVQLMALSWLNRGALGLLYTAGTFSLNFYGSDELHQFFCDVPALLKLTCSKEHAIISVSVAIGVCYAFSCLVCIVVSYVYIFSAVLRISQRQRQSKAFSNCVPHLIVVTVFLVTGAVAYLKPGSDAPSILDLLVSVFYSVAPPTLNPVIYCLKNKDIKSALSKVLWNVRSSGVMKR
Sequence of O2T11 (as listed by the source): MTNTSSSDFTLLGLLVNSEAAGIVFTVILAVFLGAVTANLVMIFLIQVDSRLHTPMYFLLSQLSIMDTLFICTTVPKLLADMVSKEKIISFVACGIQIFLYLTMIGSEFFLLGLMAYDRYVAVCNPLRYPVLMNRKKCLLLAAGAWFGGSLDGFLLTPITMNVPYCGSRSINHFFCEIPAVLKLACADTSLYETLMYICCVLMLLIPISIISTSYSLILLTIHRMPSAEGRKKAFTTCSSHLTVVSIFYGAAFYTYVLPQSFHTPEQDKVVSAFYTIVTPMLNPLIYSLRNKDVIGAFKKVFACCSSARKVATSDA
Sequence of O14J1 N3Y (as listed by the source): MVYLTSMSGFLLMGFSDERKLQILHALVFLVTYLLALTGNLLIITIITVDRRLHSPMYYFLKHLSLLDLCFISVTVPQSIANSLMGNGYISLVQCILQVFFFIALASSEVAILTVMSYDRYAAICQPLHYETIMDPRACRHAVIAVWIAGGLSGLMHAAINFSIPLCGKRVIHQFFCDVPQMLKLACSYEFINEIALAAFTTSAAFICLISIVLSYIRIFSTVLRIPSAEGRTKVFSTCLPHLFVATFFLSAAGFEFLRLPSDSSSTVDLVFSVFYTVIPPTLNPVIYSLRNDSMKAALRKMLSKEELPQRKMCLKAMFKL
Sequence of O2AE1 (as listed by the source): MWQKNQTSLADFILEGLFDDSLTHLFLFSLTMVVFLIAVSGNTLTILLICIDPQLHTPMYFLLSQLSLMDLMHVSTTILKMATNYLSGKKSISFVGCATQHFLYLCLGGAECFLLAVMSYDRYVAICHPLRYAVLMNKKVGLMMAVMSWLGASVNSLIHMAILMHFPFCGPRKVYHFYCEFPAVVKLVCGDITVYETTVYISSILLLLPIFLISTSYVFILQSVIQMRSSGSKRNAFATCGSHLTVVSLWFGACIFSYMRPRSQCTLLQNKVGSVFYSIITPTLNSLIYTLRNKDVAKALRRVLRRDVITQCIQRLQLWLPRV
Sequence of O4A47 (as listed by the source): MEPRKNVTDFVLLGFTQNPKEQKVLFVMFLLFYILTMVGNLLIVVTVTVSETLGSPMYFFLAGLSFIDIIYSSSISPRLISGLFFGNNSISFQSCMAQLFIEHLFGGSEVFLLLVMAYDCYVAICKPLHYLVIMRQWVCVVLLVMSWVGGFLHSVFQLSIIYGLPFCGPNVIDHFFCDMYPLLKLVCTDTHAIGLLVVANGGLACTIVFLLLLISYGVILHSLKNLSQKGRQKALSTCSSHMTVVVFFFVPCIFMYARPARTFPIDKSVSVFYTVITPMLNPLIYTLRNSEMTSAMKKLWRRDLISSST
Sequence of O14CZ (as listed by the source): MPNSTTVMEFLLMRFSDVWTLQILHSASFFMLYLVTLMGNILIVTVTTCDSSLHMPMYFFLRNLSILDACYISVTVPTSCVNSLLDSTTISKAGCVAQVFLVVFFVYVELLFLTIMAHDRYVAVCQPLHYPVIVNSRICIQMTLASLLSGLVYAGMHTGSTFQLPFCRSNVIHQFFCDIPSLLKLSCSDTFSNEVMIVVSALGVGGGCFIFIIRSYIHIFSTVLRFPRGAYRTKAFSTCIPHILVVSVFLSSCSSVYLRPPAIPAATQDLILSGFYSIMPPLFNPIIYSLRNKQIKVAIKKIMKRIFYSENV
Sequence of O2A25 (as listed by the source): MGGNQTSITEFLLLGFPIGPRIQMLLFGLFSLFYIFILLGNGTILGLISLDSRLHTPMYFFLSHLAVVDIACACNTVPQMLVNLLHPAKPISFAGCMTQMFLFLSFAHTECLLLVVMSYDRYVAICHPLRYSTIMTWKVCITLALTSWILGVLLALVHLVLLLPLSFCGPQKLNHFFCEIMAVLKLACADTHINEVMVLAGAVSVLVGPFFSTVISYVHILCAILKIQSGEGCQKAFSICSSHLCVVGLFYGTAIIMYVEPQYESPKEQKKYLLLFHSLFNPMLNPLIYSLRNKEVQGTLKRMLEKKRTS

CC(=O)c1cc(C(C)(C)C)cc2c1CCC2(C)C
inactive: O1440 [1] | O1440 [2]

C=CCOC(=O)Cc1ccccc1
inactive: O14A2 I133V | O14CZ | O14I1 V36A D50N Y216C | O14J1 N3Y | O14K1 D119Y | O2A25 | O2AE1 | O2AJ1 | O2AK2 S99N | O2T11 | O2T27 L36V V134D | O2T29 Q24R | O2T33 A169V | O2T33 G297E I309L | O2T34 Q6P R267P | O2T34 R267P | O4A47 | O4C46 S240F C252Y K288R

Cc1c([N+](=O)[O-])c(C)c([N+](=O)[O-])c(C(C)(C)C)c1[N+](=O)[O-]
active: O1440 [2]
inactive: O1440 [1]

CC(=O)c1cc2c(cc1C)C(C)(C)C(C)CC2(C)C (centres undefined)
active: O1440 [1] | O1440 [2]
